Converted amounts (≈) assume the structure as drawn.
Legend:
MCF7 [1] = test: Effect on SOD level in human MCF7 cells assessed per mg protein at 5 ug/ml after 24 hrs (reference value: 27.61+/- 3.72 U/mg of protein); format: functional
MCF7 [2] = test: Increase in SOD level in human MCF7 cells; format: functional, cell-based
MCF7 [3] = test: Effect on glutathione level in human MCF7 cells assessed per mg protein at 2 ug/ml by Ellman method after 24 hrs (reference value: 39.82 +/- 4.20 nmol/mg of protein); format: functional
MCF7 [4] = test: Effect on hydrogen peroxide level in human MCF7 cells assessed per mg protein at 5 ug/ml by Wolf's method after 24 hrs (reference value: 12.50 +/- 1.54 nmol/mg of protein); format: functional
MCF7 [5] = test: Effect on DNA level in human MCF7 cells assessed per 10 '6 cells at 5 ug/ml after 24 hrs (reference value: 6.80 +/- 0.70 ug/10^6 cells); format: functional
Outline: (§1)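 After 24 h exposure of MCF-7 cells to compound at 2, 5, 10 or 20 µg/ml at 37 °C, nucleic acids were precipitated from cell homogenates. DNA was extracted and assayed by the Zhou et al. method, and RNA by a kit-derived procedure. Results given per 10⁶ cells as means ± S.E. of four experiments versus untreated control.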

MCF7 [6] = test: Effect on SOD level in human MCF7 cells assessed per mg protein at 10 ug/ml after 24 hrs (reference value: 27.61+/- 3.72 U/mg of protein); format: functional
MCF7 [7] = test: Effect on RNA level in human MCF7 cells assessed per 10 '6 cells at 20 ug/ml after 24 hrs (reference value: 11.50 +/- 0.70 ug/10^6 cells); format: functional; outline: as §1
MCF7 [8] = test: Effect on SOD level in human MCF7 cells assessed per mg protein at 20 ug/ml after 24 hrs (reference value: 27.61+/- 3.72 U/mg of protein); format: functional
MCF7 [9] = test: Effect on DNA level in human MCF7 cells assessed per 10 '6 cells at 2 ug/ml after 24 hrs (reference value: 6.80 +/- 0.70 ug/10^6 cells); format: functional; outline: as §1
MCF7 [10] = test: Effect on RNA level in human MCF7 cells assessed per 10 '6 cells at 5 ug/ml after 24 hrs (reference value: 11.50 +/- 0.70 ug/10^6 cells); format: functional; outline: as §1
MCF7 [11] = test: Effect on glutathione peroxidase level in human MCF7 cells assessed per mg protein at 2 ug/ml after 24 hrs (reference value: 11.20 +/- 1.36 U/mg of protein); format: functional
MCF7 [12] = test: Effect on glutathione peroxidase level in human MCF7 cells assessed per mg protein at 10 ug/ml after 24 hrs (reference value: 11.20 +/- 1.36 U/mg of protein); format: functional
MCF7 [13] = test: Effect on DNA level in human MCF7 cells assessed per 10 '6 cells at 20 ug/ml after 24 hrs (reference value: 6.80 +/- 0.70 ug/10^6 cells); format: functional; outline: as §1
MCF7 [14] = test: Effect on DNA level in human MCF7 cells assessed per 10 '6 cells at 10 ug/ml after 24 hrs (reference value: 6.80 +/- 0.70 ug/10^6 cells); format: functional; outline: as §1
MCF7 [15] = test: Effect on RNA level in human MCF7 cells assessed per 10 '6 cells at 10 ug/ml after 24 hrs (reference value: 11.50 +/- 0.70 ug/10^6 cells); format: functional; outline: as §1
MCF7 [16] = test: Effect on hydrogen peroxide level in human MCF7 cells assessed per mg protein at 20 ug/ml by Wolf's method after 24 hrs (reference value: 12.50 +/- 1.54 nmol/mg of protein); format: functional
MCF7 [17] = test: Increase in hydrogen peroxide level in human MCF7 cells; format: functional, cell-based
MCF7 [18] = test: Effect on RNA level in human MCF7 cells assessed per 10 '6 cells at 2 ug/ml after 24 hrs (reference value: 11.50 +/- 0.70 ug/10^6 cells); format: functional; outline: as §1
MCF7 [19] = test: Effect on glutathione level in human MCF7 cells assessed per mg protein at 10 ug/ml by Ellman method after 24 hrs (reference value: 39.82 +/- 4.20 nmol/mg of protein); format: functional
MCF7 [20] = test: Effect on glutathione peroxidase level in human MCF7 cells assessed per mg protein at 5 ug/ml after 24 hrs (reference value: 11.20 +/- 1.36 U/mg of protein); format: functional
MCF7 [21] = test: Decrease in RNA level in human MCF7 cells assessed per 10 '6 cells after 24 hrs relative to control; format: functional, cell-based; outline: as §1
MCF7 [22] = test: Decrease in DNA level in human MCF7 cells assessed per 10 '6 cells after 24 hrs relative to control; format: functional, cell-based; outline: as §1
MCF7 [23] = test: Effect on CAT level in human MCF7 cells assessed per mg protein at 5 ug/ml after 24 hrs (reference value: 7.90+/- 0.67 U/mg of protein); format: functional
MCF7 [24] = test: Decrease in CAT level in human MCF7 cells; format: functional, cell-based
MCF7 [25] = test: Effect on glutathione peroxidase level in human MCF7 cells assessed per mg protein at 20 ug/ml after 24 hrs (reference value: 11.20 +/- 1.36 U/mg of protein); format: functional
MCF7 [26] = test: Antiproliferative activity against human MCF7 cells after 24 hrs by MTT assay; format: functional, cell-based; conditions: for IC50: MCF7, 24 h
Outline: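 MCF-7 cells (DMEM, 10% heat-inactivated FCS, penicillin/streptomycin, 37 °C, 5% CO2) plated at 0.65 × 10⁵ cells/well and given 24 h to attach. Exposed to compound or cisplatin at 2, 5, 10 or 20 µg/ml for 24 h at 37 °C. MTT added for 4 h, formazan dissolved in DMSO, absorbance read at 570 nm. Viability taken relative to untreated cells and IC50 derived.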

MCF7 [27] = test: Effect on CAT level in human MCF7 cells assessed per mg protein at 10 ug/ml after 24 hrs (reference value: 7.90+/- 0.67 U/mg of protein); format: functional
MCF7 [28] = test: Effect on SOD level in human MCF7 cells assessed per mg protein at 2 ug/ml after 24 hrs (reference value: 27.61+/- 3.72 U/mg of protein); format: functional
MCF7 [29] = test: Effect on glutathione level in human MCF7 cells assessed per mg protein at 5 ug/ml by Ellman method after 24 hrs (reference value: 39.82 +/- 4.20 nmol/mg of protein); format: functional
MCF7 [30] = test: Decrease in glutathione peroxidase level in human MCF7 cells; format: functional, cell-based
MCF7 [31] = test: Effect on glutathione level in human MCF7 cells assessed per mg protein at 20 ug/ml by Ellman method after 24 hrs (reference value: 39.82 +/- 4.20 nmol/mg of protein); format: functional
MCF7 [32] = test: Decrease in glutathione level in human MCF7 cells; format: functional, cell-based
MCF7 [33] = test: Effect on CAT level in human MCF7 cells assessed per mg protein at 20 ug/ml after 24 hrs (reference value: 7.90+/- 0.67 U/mg of protein); format: functional
MCF7 [34] = test: Effect on hydrogen peroxide level in human MCF7 cells assessed per mg protein at 2 ug/ml by Wolf's method after 24 hrs (reference value: 12.50 +/- 1.54 nmol/mg of protein); format: functional
MCF7 [35] = test: Effect on CAT level in human MCF7 cells assessed per mg protein at 2 ug/ml after 24 hrs (reference value: 7.90+/- 0.67 U/mg of protein); format: functional
MCF7 [36] = test: Effect on hydrogen peroxide level in human MCF7 cells assessed per mg protein at 10 ug/ml by Wolf's method after 24 hrs (reference value: 12.50 +/- 1.54 nmol/mg of protein); format: functional

| SMILES | Activity (MCF7 [1]) [U/mg protein] | Activity (MCF7 [2]) | Activity (MCF7 [3]) [nmol] | Activity (MCF7 [4]) [nmol] | Activity (MCF7 [5]) [µg/10^6 cells] | Activity (MCF7 [6]) [U/mg protein] | Activity (MCF7 [7]) [µg/10^6 cells] | Activity (MCF7 [8]) [U/mg protein] | Activity (MCF7 [9]) [µg/10^6 cells] | Activity (MCF7 [10]) [µg/10^6 cells] | Activity (MCF7 [11]) [U/mg protein] | Activity (MCF7 [12]) [U/mg protein] | Activity (MCF7 [13]) [µg/10^6 cells] | Activity (MCF7 [14]) [µg/10^6 cells] | Activity (MCF7 [15]) [µg/10^6 cells] | Activity (MCF7 [16]) [nmol] | Activity (MCF7 [17]) | Activity (MCF7 [18]) [µg/10^6 cells] | Activity (MCF7 [19]) [nmol] | Activity (MCF7 [20]) [U/mg protein] | other results |
| --- | --- | --- | --- | --- | --- | --- | --- | --- | --- | --- | --- | --- | --- | --- | --- | --- | --- | --- | --- | --- | --- |
| Cc1nc(-n2ncc3c(=S)[nH]cnc32)c2c3c(sc2n1)CCc1ccccc1-3 | 85.4 | Dose-dependent effect | 39.9 | 21.6 | 5 | 121 | 6.8 | 181 | 5.3 | 7.9 | 8.3 | 7.7 | 4 | 4.76 | 7 | 46.37 | Dose-dependent effect | 9.11 | 29.11 | 7.9 | Activity (MCF7 [21]): Dose-dependent effect; Activity (MCF7 [22]): Dose-dependent effect; Activity (MCF7 [23]): 5.36 U/mg protein; Activity (MCF7 [24]): Dose-dependent effect; Activity (MCF7 [25]): 6.82 U/mg protein; Activity (MCF7 [26]): Dose-dependent effect; IC50 (MCF7 [26]): 8 µg/mL (≈ 19.9 µM); Activity (MCF7 [27]): 4.9 U/mg protein; Activity (MCF7 [28]): 77.9 U/mg protein; Activity (MCF7 [29]): 33.12 nmol; Activity (MCF7 [30]): Dose-dependent effect; Activity (MCF7 [31]): 27 nmol; Activity (MCF7 [32]): Dose-dependent effect; Activity (MCF7 [33]): 4 U/mg protein; Activity (MCF7 [34]): 24.2 nmol; Activity (MCF7 [35]): 6.33 U/mg protein; Activity (MCF7 [36]): 30.5 nmol |
| CCSc1ncnc2c1cnn2-c1nc(C)nc2sc3c(c12)-c1ccccc1CC3 | 150 | Dose-dependent effect | 20.11 | 55 | 3.1 | 360 | 3.61 | 385 | 3.8 | 4.32 | 5.6 | 3 | 1.82 | 2.76 | 4 | 80 | Dose-dependent effect | 5.5 | 17 | 4.25 | Activity (MCF7 [21]): Dose-dependent effect; Activity (MCF7 [22]): Dose-dependent effect; Activity (MCF7 [23]): 2.9 U/mg protein; Activity (MCF7 [24]): Dose-dependent effect; Activity (MCF7 [25]): 2.2 U/mg protein; Activity (MCF7 [26]): Dose-dependent effect; IC50 (MCF7 [26]): 3 µg/mL (≈ 6.97 µM); Activity (MCF7 [27]): 1.76 U/mg protein; Activity (MCF7 [28]): 125 U/mg protein; Activity (MCF7 [29]): 19.16 nmol; Activity (MCF7 [30]): Dose-dependent effect; Activity (MCF7 [31]): 14.8 nmol; Activity (MCF7 [32]): Dose-dependent effect; Activity (MCF7 [33]): 1.55 U/mg protein; Activity (MCF7 [34]): 35 nmol; Activity (MCF7 [35]): 3.6 U/mg protein; Activity (MCF7 [36]): 60.5 nmol |
| COCCSc1ncnc2c1cnn2-c1nc(C)nc2sc3c(c12)-c1ccccc1CC3 | 136 | Dose-dependent effect | 23.6 | 45.77 | 3.44 | 310 | 4.8 | 310 | 4 | 5.72 | 6 | 4 | 2.5 | 2.96 | 5.21 | 66.8 | Dose-dependent effect | 6.2 | 18.75 | 5.65 | Activity (MCF7 [21]): Dose-dependent effect; Activity (MCF7 [22]): Dose-dependent effect; Activity (MCF7 [23]): 3.4 U/mg protein; Activity (MCF7 [24]): Dose-dependent effect; Activity (MCF7 [25]): 2.9 U/mg protein; Activity (MCF7 [26]): Dose-dependent effect; IC50 (MCF7 [26]): 4.3 µg/mL (≈ 9.34 µM); Activity (MCF7 [27]): 3 U/mg protein; Activity (MCF7 [28]): 105 U/mg protein; Activity (MCF7 [29]): 20.95 nmol; Activity (MCF7 [30]): Dose-dependent effect; Activity (MCF7 [31]): 15.6 nmol; Activity (MCF7 [32]): Dose-dependent effect; Activity (MCF7 [33]): 2.1 U/mg protein; Activity (MCF7 [34]): 30.75 nmol; Activity (MCF7 [35]): 3.9 U/mg protein; Activity (MCF7 [36]): 58.5 nmol |

Reference: ChEMBL document CHEMBL1759915, “Synthesis and anticancer effects of some novel pyrazolo[3,4-d]pyrimidine derivatives by generating reactive oxygen species in human breast adenocarcinoma cells” (Eur J Med Chem, 2011)
